The list is not random: actives were taken first. Their share in the collection is about 3.1%.
KCNQ1 inh: blocks the human KCNQ1 potassium channel; P51787; CHO-K1 KCNQ1, FluxOR thallium flux fluorescence; active compounds read high; B-score at 10 µM; actives 1.3% (n = 310,000); AID 2642;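 active means compounds whose thallium flux B-score, printed positive for inhibition, exceeds three library SD while starting fluorescence stays within three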;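 further: channel opened by potassium depolarization with thallium stimulus after 20 min compound exposure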
hERG protect: shields human hERG channel from block by proarrhythmic agents. Q12809. CHO-hERG, FluxOR thallium flux, dofetilide IC70 present. activation (rescue from dofetilide block), less the hit threshold, % at 10 µM. actives 0.51% (n = 310,000). AID 1511;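 active means activation above the mean of controls blocked by dofetilide plus 5 SD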;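 further: thallium influx through hERG after potassium depolarization seen as dye fluorescence rise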
KCNQ1 pot: potentiates or activates the human KCNQ1 potassium channel; AID 2648; CHO-K1 KCNQ1, thallium flux FluxOR fluorescence; active compounds read high; actives 0.35% (n = 310,000); P51787; B-score at 10 µM;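 active means fluorescence ratio B-score, a plate-corrected score, at least three library SD, with initial intensity B-score within 5 SD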
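assay system = KCNQ1-transfected CHO-K1 cells | medium = assay buffer with matched DMSO | probe or stimulus = depolarizing K+/Tl+ stimulus, K2SO4 and Tl2SO4 each 12.5 mM in 5x stock | dosing = single dose | incubation = dye 90 min, compound 20 min, room temperature | detection = kinetic FluxOR fluorescence, 10 s baseline plus 110 s post-stimulus | evaluation = ratio B score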
KCNK9 inh: blocks the human KCNK9 two-pore domain potassium channel. Q9NPC2. AID 488922. actives 1.2% (n = 310,000). HEK293 KCNK9, FluxOR thallium flux fluorescence; active compounds read low. B-score at 10 µM;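 active means ratio B-score over 3 SD below the library mean, with starting fluorescence within 5 SD of its mean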;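 further: negative B-score means less thallium flux so channel inhibition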
KCNK3 inh: human KCNK3 channel inhibition, primary screen | O14649 | CHO-KCNK3 thallium flux, FluxOR fluorescence; active compounds read low | B-score at 10 µM | actives 0.84% (n = 340,000) | AID 602410;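 active means B-score under library mean minus 4 SD, starting fluorescence ratio at most library mean plus 5 SD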;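 further: more negative B-score means stronger inhibition of thallium flux through KCNK3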
KCNK9 block conf: confirmation of human KCNK9 potassium channel inhibitors; shares compounds with KCNK9 inh; HEK293 KCNK9 cells, FluxOR thallium flux fluorescence; inhibition, % at 10 µM; actives 43% (n = 4,900);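 active means thallium signal inhibited by more than 5 SD of the compound-free buffer control wells, on both duplicate plates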;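 further: 0% = assay buffer control wells without compound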
Kir2-1 spec: mouse Kir2.1 off-target activity of KCNK9 modulators. actives 4% (n = 4,900). shares compounds with KCNK9 inh. inhibition, % at 10 µM. Kir2.1 cells, FluxOR thallium flux fluorescence. AID 492993;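 active means thallium signal drop more than 5 SD beyond the mean of the no-compound control wells, seen in both duplicate plates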;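 further: signal is fluorescence rise after thallium addition divided by baseline fluorescence; plate controls were assay buffer only for no effect and full block by chlorpromazine control for full effect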
KCNK9 uninduced: non-induced cell nonspecific activity of KCNK9 modulators. shares compounds with KCNK9 inh. non-induced KCNK9-HEK293, FluxOR thallium flux. inhibition, % at 10 µM. actives 40% (n = 4,900). AID 492997;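 active means thallium signal drop beyond 5 SD of the untreated control mean, on both duplicate plates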;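 further: plate controls were buffer only IC0 wells for no effect and SID17386958 at its maximal inhibitory level for full effect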
The depositor's hits bear a star; i = inactive; . = no result given.

SMILES	KCNQ1 inh	hERG protect	KCNQ1 pot	KCNK9 inh	KCNK3 inh	KCNK9 block conf	Kir2-1 spec	KCNK9 uninduced
CC1CCCCN1Cc1ccc(Cl)nc1 (centres undefined)	i	3	i	i	i	.	.	.
CCOC(=O)C1(CCc2ccccc2)CCN(Cc2csc(C(C)=O)c2)CC1	i	-13	i	i	i	i	i	i
CSc1ccc(C(=O)C2CCCN(Cc3cc4ccccc4[nH]3)C2)cc1 (centres undefined)	i	-26	i	i	i	i	50%*	i
CCOC(=O)C1(CCc2ccccc2)CCN(Cc2cccc3cnccc23)CC1	i	-15	i	i	i	i	i	i
CCCCn1c(=O)c(C(=O)NCc2ccncc2)c(O)c2ccccc21	i	-6	i	i	i	.	.	.
Clc1ccc(N2CC2c2ccncc2)cc1 (centres undefined)	i	-2	i	i	i	.	.	.
O=C(c1ccccc1)C(CN1CCCC1)c1ccccc1 (centres undefined)	i	-7	i	i	i	.	.	.
CN(C)S(=O)(=O)c1cc(NC(=O)C[N+]23CCN(CC2)CC3)ccc1Cl	i	-6	i	i	i	.	.	.
O=C(c1cccs1)c1cn(Cc2ccccc2Cl)c2ccccc12	i	-16	i	i	i	.	.	.
COC(=O)C1=C(c2ccc(OC(F)(F)F)cc2)C[C@@H]2CC[C@H]1N2C(=O)NC(C)C	.	.	.	.	i	.	.	.
O=C(NCc1ccccc1)c1cccn(Cc2cccc(Cl)c2)c1=O	i	-8	i	-11*	i	57%*	i	30%*
COc1ccc(C(=O)C2CCCN(C3CSCCSC3)C2)c(C)c1 (centres undefined)	i	-8	i	i	i	i	i	i
C/C(=N\NC(=O)c1ccccc1Cl)c1c(O)n(C2CCCCC2)c(=O)[nH]c1=O	i	-15	i	i	i	.	.	.
CN1CCN(c2ccc(S(C)(=O)=O)cc2[N+](=O)[O-])CC1	i	-3	i	i	i	.	.	.
O=c1c2ccccc2nc(CNc2ccccc2)n1-c1ccccc1	i	-9	i	i	i	.	.	.
C/C(=N\N1CCCCCC1)c1c(O)n(-c2ccc(Cl)cc2)c(=O)[nH]c1=O	i	-8	i	i	i	i	i	i
O=c1[nH]c(=S)n(C2CC2)c(O)c1C=Nc1ccc2c(c1)OCO2	i	-6	i	i	i	.	.	.
N=Cc1c(O)n(-c2ccc(C34CC5CC(CC(C5)C3)C4)cc2)c(=O)[nH]c1=O	i	2	i	i	i	.	.	.
COc1cccc(-n2c(-c3ccoc3)nc3ccccc3c2=O)c1	i	-8	i	-18*	i	i	i	i
CSc1ccc(CN2CCN(Cc3ccccc3Cl)CC2)cc1	i	-10	i	i	i	i	41%*	i
COc1cc(CN2CCN(c3cc(C)ccc3C)CC2)ccc1O	i	-13	i	i	i	i	i	i
O=P(Nc1ccccc1)(Nc1ccccc1)Oc1cccc(Cl)c1	i	-44	i	i	i	.	.	.
N#Cc1ccccc1Cn1cc(C(=O)c2cccs2)c2ccccc21	i	-5	i	-8.1*	i	i	i	34%*
CCCCn1c(O)c(/C=C/C=Nc2ccccc2)c(=O)[nH]c1=O	i	-5	i	-9.2*	i	i	i	54%*
COC(=O)C(O)(c1ccc(NC(=S)NC(=O)c2ccccc2)cc1)C(F)(F)F (centres undefined)	i	-7	i	-9.7*	i	46%*	i	26%*
N=c1c[n+](CC23CC4CC(CC(C4)C2)C3)[n-]o1	i	-7	i	i	i	.	.	.
CCOC(=O)C1(CCOc2ccccc2)CCN(Cc2ccccc2OC)CC1	i	-11	i	i	i	i	i	i

Screens as filed in PubChem BioAssay.
